Bioassay records (PubChem BioAssay)
OX1R antag-1: OX1R (HCRTR1) antagonists, primary screen, fluorescence, CHO/OX1R cells, Fluo-8 calcium, orexin A; Fluo-8 calcium fluorescence; inhibition, % at 5 µM; 0.43% of 330,000 active; AID 434989, 2010;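 active means inhibition above its plate's threshold, mean inhibition of all tested compounds on the plate plus 3 SD, cut at about 37% in these data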;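 further: 0% = orexin A challenge wells and 100% = SB-334867-A antagonist wells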
CHO parental Ca: ATP-evoked calcium signal inhibitors, parental CHO, primary screen, counter-screen for OX1R antagonist project, cell-based, fluorescence, Fluo-8 calcium dye. parental CHO-K1, ATP-induced calcium, Fluo-8 fluorescence. inhibition, % at 5.6 µM. 0.63% of 330,000 active;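 active means inhibition above that plate's mean sample inhibition plus 3 SD, cut at about 26% in these data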;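 further: 0% = ATP-challenged DMSO wells and 100% = DMSO wells without ATP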
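Assay system: parental CHO cells; Read-out basis: percent inhibition of ATP-evoked calcium rise, normalized to controls; Benchmarks: ATP and no-ATP DMSO wells; Compound dosing: single nominal dose of 5.6 µM per compound; Signal: Fluo-8 calcium dye fluorescence; Also added: ATP as calcium-mobilizing challenge; Repeats: singlicate.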
GPR7 antagonist: GPR7 receptor antagonists, primary screen, cell-based, fluorescence, single concentration; GPR7-expressing cells, fluorescence antagonist assay; inhibition, % at 4.4 µM; 1.1% of 290,000 active; in the data active means inhibition above about 16%, passing the limit was not always enough;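 further: cells stimulated with the agonist NPW; 0% = agonist with vehicle and 100% = vehicle without agonist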
Target sequence (P48145 whole entry, looked up): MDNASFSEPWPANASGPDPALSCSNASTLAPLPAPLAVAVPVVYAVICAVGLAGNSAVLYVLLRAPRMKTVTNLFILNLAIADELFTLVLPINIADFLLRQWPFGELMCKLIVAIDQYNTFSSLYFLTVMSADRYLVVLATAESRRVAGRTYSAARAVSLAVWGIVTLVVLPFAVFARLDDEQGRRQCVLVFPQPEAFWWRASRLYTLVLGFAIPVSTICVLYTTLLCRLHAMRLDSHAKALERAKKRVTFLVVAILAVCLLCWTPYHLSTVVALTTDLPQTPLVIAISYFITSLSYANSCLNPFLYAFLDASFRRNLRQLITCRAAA
TAAR1 ag: human TAAR1 agonists, primary screen, Fluo-8 calcium fluorescence, CHO RD-HGA16 cells; Trace amine-associated receptor 1 (Homo sapiens), Q96RJ0; vehicle wells 0%, saturating PEA agonist 100%; activation, % at 3 µM; 0.99% of 360,000 active;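 active means activation above the mean activation of all test compounds in the run plus 3 SD, cut at about 38% in these data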
Target sequence (Q96RJ0 whole entry, looked up): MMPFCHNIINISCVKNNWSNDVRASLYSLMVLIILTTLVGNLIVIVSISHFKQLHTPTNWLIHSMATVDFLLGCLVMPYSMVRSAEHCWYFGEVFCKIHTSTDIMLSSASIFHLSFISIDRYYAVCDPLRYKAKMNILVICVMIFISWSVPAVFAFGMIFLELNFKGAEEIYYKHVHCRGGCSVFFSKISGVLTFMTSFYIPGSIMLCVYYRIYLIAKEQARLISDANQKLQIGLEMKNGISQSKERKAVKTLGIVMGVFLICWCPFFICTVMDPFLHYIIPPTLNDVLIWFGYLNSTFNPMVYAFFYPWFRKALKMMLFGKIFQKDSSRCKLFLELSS
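Test system: RD-HGA16 (CHO) cells co-expressing Gα16 and hTAAR1 / Benchmarks: DMSO vehicle as 0%, PEA at EC100 as 100% / Repeats: no replicates (n 1) / Measure: % activation from peak over basal fluorescence ratio, DMSO-to-PEA scaled / Timing: 17-24 h plating, Fluo-8 75 min 37 °C, 30 min RT / Technique: kinetic Fluo-8 calcium fluorescence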
OX1R antag-2: antagonists of human orexin 1 receptor (OX1R); 1.8% of 330,000 active; Orexin/Hypocretin receptor type 1 (Homo sapiens), O43613; inhibition, % at 6.6 µM; OX1R-expressing cells, FRET antagonist read-out; in the data active means inhibition mostly above about 38%, no sharp cut-off; inactive means mostly below about 40%;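 further: 0% = agonist challenge alone and 100% = reference antagonist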
TAAR1 antag: human TAAR1 antagonists, primary screen, Fluo-8 calcium fluorescence, CHO RD-HGA16 cells; Trace amine-associated receptor 1 (Homo sapiens), Q96RJ0; antagonist; inhibition, % at 3 µM; 1.5% of 360,000 active; AID 624466, 2012;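 active means inhibition above a per-plate cutoff, the mean inhibition of test compounds on that plate plus 3 SD, cut at about 49% in these data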;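 further: 0% = DMSO plus EC80 beta-PEA response and 100% = DMSO alone without agonist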
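Test system – hTAAR1-expressing CHO RD-HGA16 cells, Gα16-coupled · Reagent – β-PEA at EC80 concentration, post-compound challenge · Compound dosing – 3 µM, single point · Timing – 140 s kinetic read after compound, 140 s after agonist · Detection – Fluo-8 intracellular calcium dye fluorescence, real-time kinetic reads · Control set – DMSO and EC80 PEA controls · Repeats – n of 1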
* hit, by the source's call. An excerpt weighted towards active compounds, which were near 4.6% of everything screened.

For Cc1ccc(S(=O)(=O)N(C)c2ccc(OC(=O)CN3C(=O)NC4(CCCC4)C3=O)cc2)cc1 the results were OX1R antag-1 -24, CHO parental Ca -5, TAAR1 ag 6, OX1R antag-2 18 and TAAR1 antag 12.
For Cc1ccc(C)c(-c2cc(C(=O)NCc3cccs3)c3ccccc3n2)c1 the results were OX1R antag-1 -4, CHO parental Ca -24, GPR7 antagonist 0, TAAR1 ag 4, OX1R antag-2 1 and TAAR1 antag 49*.
For Cc1cccc2sc(N(CCN(C)C)C(=O)C3CCN(S(=O)(=O)c4cccs4)CC3)nc12 the results were OX1R antag-1 -15, CHO parental Ca -10, TAAR1 ag 39*, OX1R antag-2 0 and TAAR1 antag 41.
`CN(C)CCCN(C(=O)COc1ccc(Cl)cc1)c1nc2ccc(F)cc2s1` gave OX1R antag-1 -19, CHO parental Ca -2, GPR7 antagonist 0, TAAR1 ag 41*, OX1R antag-2 8 and TAAR1 antag 5.
Screening O=C1/C(=C/c2cccs2)CCC/C1=C\c1cccs1 returned OX1R antag-1 -16, CHO parental Ca -16, GPR7 antagonist -2, TAAR1 ag -2, OX1R antag-2 30 and TAAR1 antag -21.
Cc1c(Cl)cccc1NC(=O)CSc1nc(=O)n(CCCN2CCOCC2)c2c1CCC2 was read as OX1R antag-1 -35, CHO parental Ca -21, TAAR1 ag 1, OX1R antag-2 14 and TAAR1 antag -20.
For Cc1cccc(C(=O)NC2CCN(S(=O)(=O)c3ccc(F)cc3)CC2)c1 the results were OX1R antag-1 16, CHO parental Ca 41*, GPR7 antagonist 17, TAAR1 ag 0, OX1R antag-2 10 and TAAR1 antag -4.
For CN(C)c1ccc(NC(=O)c2sc(SCC(=O)Nc3nccs3)nc2N)cc1 the results were OX1R antag-1 22, CHO parental Ca 0, GPR7 antagonist -6, TAAR1 ag 20, OX1R antag-2 15 and TAAR1 antag 67*.
`CN1CCN(Cc2c(O)ccc3occ(C(=O)c4ccccc4)c23)CC1` gave OX1R antag-1 -30, CHO parental Ca -19, GPR7 antagonist -2, TAAR1 ag 5, OX1R antag-2 25 and TAAR1 antag 2.
CC(C)CC(=O)Nc1ncc([N+](=O)[O-])s1 was read as OX1R antag-1 3, CHO parental Ca -4, GPR7 antagonist 11, TAAR1 ag 2, OX1R antag-2 24 and TAAR1 antag -18.
`ONC(=Nc1ccccc1)c1ccc(Cl)cc1` gave OX1R antag-1 -10, CHO parental Ca -11, GPR7 antagonist 1, TAAR1 ag 3, OX1R antag-2 3 and TAAR1 antag 6.
Screening COc1ccc(COc2cc(-c3cccc(OC)c3)nc3ccc(NC(C)=O)cc23)cc1 returned OX1R antag-1 -9, CHO parental Ca -8, GPR7 antagonist 5, TAAR1 ag 5, OX1R antag-2 28 and TAAR1 antag 59*.
`O=C(c1cccc([N+](=O)[O-])c1)N1CCOCC1` gave OX1R antag-1 6, CHO parental Ca 11, GPR7 antagonist -3, TAAR1 ag 5, OX1R antag-2 15 and TAAR1 antag -4.
COc1cccc(Nc2nc(C(N)Cc3ccccc3)cs2)n1 (configuration not stated) was read as TAAR1 ag 52* and TAAR1 antag 29.
`CC(C)(C)OC(=O)C[C@@H]1C/C=C\C[C@@H](CC(=O)NCCO)C(=O)N[C@H](Cc2ccccc2)COC1=O` gave OX1R antag-1 -12, CHO parental Ca -8, TAAR1 ag 3, OX1R antag-2 5 and TAAR1 antag -5.
For COc1cccc(/C=N/NC(=O)N/N=C/c2cccc(OC)c2O)c1O the results were OX1R antag-1 -26, CHO parental Ca -10, GPR7 antagonist -22, TAAR1 ag 10, OX1R antag-2 -1 and TAAR1 antag 33.
`COc1ccc2c(c1)c(-c1csc(N)n1)c(C)n2C` gave OX1R antag-1 1, CHO parental Ca -5, GPR7 antagonist 5, TAAR1 ag -1, OX1R antag-2 46* and TAAR1 antag 10.
O=C(NC1CCCC1)[C@@H]1CCCN1C(=O)[C@@H](NS(=O)(=O)c1ccc(F)cc1F)C1CCCCC1 was read as TAAR1 ag 6 and TAAR1 antag -41.
Screening N#Cc1nc(-c2ccc(Cl)cc2)oc1NCc1ccco1 returned OX1R antag-1 10, CHO parental Ca 44*, GPR7 antagonist 0, TAAR1 ag 1, OX1R antag-2 28 and TAAR1 antag 12.
For CCN(CC)CCNC(=S)Nc1ccc(Cl)cc1 the results were OX1R antag-1 -17, CHO parental Ca -14, GPR7 antagonist -5, TAAR1 ag 4, OX1R antag-2 11 and TAAR1 antag -14.
O=C(Cn1cc(C(F)(F)F)ccc1=O)OCC(=O)c1ccc[nH]1 was read as OX1R antag-1 -5, CHO parental Ca -6, TAAR1 ag 1, OX1R antag-2 7 and TAAR1 antag -3.
CC(Sc1nnc(C2CC2)n1C1CC1)C(=O)c1ccc(Br)cc1 (configuration not stated) was read as TAAR1 ag -2 and TAAR1 antag -22.
Cc1sc2nc(CSC(C)C(=O)Nc3ccc(C#N)cc3)[nH]c(=O)c2c1C (configuration not stated) was read as OX1R antag-1 3, CHO parental Ca -15, TAAR1 ag 3, OX1R antag-2 22 and TAAR1 antag -3.
For c1ccc(COn2nnc3ccccc32)c(COn2nnc3ccccc32)c1 the results were OX1R antag-1 20, CHO parental Ca 2, GPR7 antagonist -3, TAAR1 ag 8, OX1R antag-2 44 and TAAR1 antag 55*.
Screening CC(=O)Nc1ccc(N=NC2C(=O)N(C(N)=S)N=C2C)cc1 (configuration not stated) returned OX1R antag-1 -10, CHO parental Ca -7, GPR7 antagonist -13, TAAR1 ag 5, OX1R antag-2 34* and TAAR1 antag 1.
CCN(CC(=O)Nc1c(F)cccc1F)C(=O)Cc1csc(-c2ccccc2)n1 was read as OX1R antag-1 -10, CHO parental Ca -30, TAAR1 ag 10, OX1R antag-2 63* and TAAR1 antag -6.
CC(Oc1cc2oc(=O)c3c(c2cc1Cl)CCCC3)C(=O)NCCN1CCOCC1 (configuration not stated) was read as OX1R antag-1 -27, CHO parental Ca -30, GPR7 antagonist 14, TAAR1 ag 2, OX1R antag-2 14 and TAAR1 antag -15.
